Results from different studies.
Each line is one published result; the experiments were not run side by side.
Target: Ephrin type-B receptor 2 (EPHB2, Homo sapiens, UniProt P29323)
One construct used (P29323 19-1055): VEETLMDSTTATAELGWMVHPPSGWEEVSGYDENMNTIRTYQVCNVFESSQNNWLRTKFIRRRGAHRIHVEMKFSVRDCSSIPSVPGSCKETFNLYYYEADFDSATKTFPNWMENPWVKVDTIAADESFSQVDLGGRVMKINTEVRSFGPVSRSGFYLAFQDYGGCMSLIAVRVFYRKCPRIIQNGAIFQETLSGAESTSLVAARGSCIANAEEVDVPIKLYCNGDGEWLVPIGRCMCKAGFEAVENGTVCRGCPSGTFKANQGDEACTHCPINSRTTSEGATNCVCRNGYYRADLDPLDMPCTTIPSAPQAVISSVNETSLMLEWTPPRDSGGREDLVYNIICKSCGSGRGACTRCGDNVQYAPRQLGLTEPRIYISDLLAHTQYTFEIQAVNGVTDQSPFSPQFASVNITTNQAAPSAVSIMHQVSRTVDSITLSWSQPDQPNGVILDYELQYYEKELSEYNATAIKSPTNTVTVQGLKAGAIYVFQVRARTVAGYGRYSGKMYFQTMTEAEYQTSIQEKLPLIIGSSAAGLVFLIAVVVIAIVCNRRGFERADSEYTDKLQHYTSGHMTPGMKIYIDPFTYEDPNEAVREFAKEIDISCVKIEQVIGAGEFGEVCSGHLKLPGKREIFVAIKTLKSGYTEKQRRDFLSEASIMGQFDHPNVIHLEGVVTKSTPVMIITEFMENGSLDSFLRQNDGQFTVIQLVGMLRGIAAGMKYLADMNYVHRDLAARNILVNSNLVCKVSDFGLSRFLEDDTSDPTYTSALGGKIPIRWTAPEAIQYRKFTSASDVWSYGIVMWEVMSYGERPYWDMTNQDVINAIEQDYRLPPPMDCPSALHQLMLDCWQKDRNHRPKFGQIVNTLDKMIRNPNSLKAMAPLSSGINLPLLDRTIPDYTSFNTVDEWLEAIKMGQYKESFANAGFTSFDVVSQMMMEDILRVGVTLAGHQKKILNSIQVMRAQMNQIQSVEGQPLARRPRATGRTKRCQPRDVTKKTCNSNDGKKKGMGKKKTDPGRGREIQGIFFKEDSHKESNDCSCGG

O=c1[nH]c2ccccc2n1C1CCN(Cc2ccc(-c3[nH]c4cc5ncnc5cc4nc3-c3ccccc3)cc2)CC1  remaining signal (cell-free assay; 0.5 µM): 108%
Cc1nn(C)cc1-c1nc2c(N3CCN(Cc4ccc(Cl)cc4)CC3)c(Cl)cnc2[nH]1  remaining binding (binding; competition with immobilised ligand; 1 µM): 100%
Cn1cc(-c2cccc(N3CCc4c(sc5c4CC(C)(C)C5)C3=O)c2CO)cc(Nc2ccncn2)c1=O  inhibition (enzyme activity; inhibitor; 1 µM): 1%
COc1ncccc1-c1cnn2ccc(N3CCN(C(=O)OC(C)C)CC3)nc12  remaining binding (binding; competition with immobilised ligand; 1 µM): 77%
COc1cc(Nc2ncc(F)c(Nc3ccc4c(n3)NC(=O)C(C)(C)O4)n2)cc(OC)c1OC  inhibition (binding; competition with immobilised ligand; 10 µM): 50%
N#CC1(c2ccccn2)CCN(Cc2cc(C(=O)O)c(=O)n3ccccc23)CC1  remaining binding (cell-free assay; competition with immobilised ligand; 1 µM): 100%
Cn1cc(-c2cc(F)cc(N3CCn4c(cc5c4CCCC5)C3=O)c2CO)cc(Nc2ccc(N3CCN(C4COC4)CC3)cn2)c1=O  inhibition (enzyme activity; inhibitor; 0.1 µM): 14%
Cn1cncc1[C@@](O)(COc1ccc(C#N)cc1-c1ccc(OC(F)(F)F)cc1)c1ccc(C#N)cc1  remaining binding (cell-free assay; competition with immobilised ligand; 1 µM): 100%
CC(C)(C)c1cc(C=C(C#N)C#N)cc(Br)c1O  remaining activity (enzyme activity; inhibitor; 0.5 µM): 100%
